The values that follow come from ChEMBL document CHEMBL3399971.

A short description of series [1]: Cytotoxicity against mouse BV2 cells by CytoTox96 non-radioactive cytotoxicity assay. In kind it is cell-based, BV-2. The note with it: for MNTC: BV2 cells, read-out: MNCC. The essentials: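 BV2 murine microglia in DMEM with 10% FBS, 37°C, 5% CO2. Compounds in 0.02% DMSO (final) added 1 h before LPS (50 ng/ml), 24 h co-incubation. Viability by CytoTox96 non-radioactive kit. Value is the highest concentration without obvious cytotoxicity.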

The nature of series [2]: Selectivity index, ratio of MNCC against mouse BV2 cells to IC50 for mGluR5 in mouse BV2 cells. Type of series: functional, BV-2.
Series [3] has as its target Metabotropic glutamate receptor 5 (Mus musculus, UniProt Q3UVX5). Description: Positive allosteric modulator activity at mGluR5 in mouse BV2 cells assessed as inhibition of nitric oxide production pre-treated 1 hr before lipopolysaccharide stimulation and measured 24 hrs post lipopolysaccharide stimulation by Griess reagent assay. Type of series: cell-based, BV-2. The essentials:
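BV2 microglia grown in DMEM plus 10% FBS at 37°C, 5% CO2. Pretreated 1 h with compound in 0.02% DMSO (final), then stimulated with LPS 50 ng/ml for 24 h. Read-out is supernatant nitrite by Griess reagent as a proxy for NO. IC50 is the mean of three independent experiments.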
(Griess reagent forms a coloured azo dye with nitrite.)

Sequence of Metabotropic glutamate receptor 5 (Q3UVX5 whole entry): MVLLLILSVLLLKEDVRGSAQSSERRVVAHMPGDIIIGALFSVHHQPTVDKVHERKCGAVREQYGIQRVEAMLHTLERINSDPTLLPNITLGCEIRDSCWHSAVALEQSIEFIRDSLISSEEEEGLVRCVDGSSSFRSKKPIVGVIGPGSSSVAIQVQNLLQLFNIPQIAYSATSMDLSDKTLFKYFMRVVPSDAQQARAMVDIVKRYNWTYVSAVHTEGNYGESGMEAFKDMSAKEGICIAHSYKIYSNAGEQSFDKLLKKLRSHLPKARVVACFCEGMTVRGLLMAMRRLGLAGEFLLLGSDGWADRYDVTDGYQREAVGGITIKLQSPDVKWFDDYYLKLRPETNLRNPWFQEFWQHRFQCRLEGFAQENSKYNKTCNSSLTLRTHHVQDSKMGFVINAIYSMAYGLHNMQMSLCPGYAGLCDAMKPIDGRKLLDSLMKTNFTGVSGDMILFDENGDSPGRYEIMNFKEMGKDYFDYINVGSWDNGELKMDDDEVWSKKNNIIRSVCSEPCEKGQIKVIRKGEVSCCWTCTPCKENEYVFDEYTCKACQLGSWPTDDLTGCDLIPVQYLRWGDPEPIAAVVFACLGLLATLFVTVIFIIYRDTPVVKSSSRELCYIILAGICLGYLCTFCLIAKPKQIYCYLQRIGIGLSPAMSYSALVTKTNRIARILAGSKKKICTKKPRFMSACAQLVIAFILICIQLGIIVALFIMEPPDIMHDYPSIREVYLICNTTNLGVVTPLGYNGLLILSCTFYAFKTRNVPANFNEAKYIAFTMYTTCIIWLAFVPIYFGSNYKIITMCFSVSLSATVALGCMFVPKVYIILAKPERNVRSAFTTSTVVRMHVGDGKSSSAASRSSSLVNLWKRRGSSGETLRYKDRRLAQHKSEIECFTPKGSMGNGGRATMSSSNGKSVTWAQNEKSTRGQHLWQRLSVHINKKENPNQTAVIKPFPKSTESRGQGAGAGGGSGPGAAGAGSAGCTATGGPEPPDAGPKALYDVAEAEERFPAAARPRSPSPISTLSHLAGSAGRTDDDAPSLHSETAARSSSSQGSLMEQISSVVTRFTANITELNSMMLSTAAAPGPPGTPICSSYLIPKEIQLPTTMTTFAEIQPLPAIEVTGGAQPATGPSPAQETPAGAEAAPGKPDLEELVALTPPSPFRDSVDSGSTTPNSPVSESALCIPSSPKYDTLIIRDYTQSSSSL

For `Fc1cccc(/C=N/N=C/c2cccc(F)c2)c1`, the MNTC in series [1] was found to be 0.5 mM.
What is called IC50 is the concentration at which inhibition is half-maximal. Turning to `O=C(Nc1nc2ccccc2[nH]1)c1cccc(Cl)c1`, the “Selectivity Index” value in series [2] is on record as 34.6. In addition, the MNTC in series [1] turned out to be 1 mM. Besides, the IC50 in series [3] (read-out: IC50) was found to be 29 µM.
With `O=C(/C=C/c1ccncc1)Nc1nc2ccccc2[nH]1`, the “Selectivity Index” value in series [2] amounted to 44.8. The MNTC in series [1] was found to be 1 mM. Besides, the 50% inhibitory concentration (IC50) in series [3] (read-out: IC50) stood at 22 µM.
As for `O=C(Nc1nc2ccccc2[nH]1)c1cc(Cl)cc(Cl)c1`, the “Selectivity Index” value in series [2] came to 125. The MNTC in series [1] was 0.8 mM. The half-maximal inhibitory concentration (IC50) in series [3] (read-out: IC50) was 6.4 µM.
Take `COc1ccc(C(=O)Nc2nc3ccccc3[nH]2)cc1`: the “Selectivity Index” value in series [2] was 10.1. Moreover, in series [1], the MNTC stood at 1 mM. For the same compound, in series [3] (read-out: IC50), the half-maximal inhibitory concentration (IC50) turned out to be 100 µM.
In the case of `O=C(Nc1nc2ccccc2[nH]1)c1ccc(Cl)c(Cl)c1`, the “Selectivity Index” value in series [2] was determined as 10.2. For the same compound, in series [1], the MNTC was 0.1 mM. The IC50 in series [3] (read-out: IC50) turned out to be 9.8 µM.
Consider `O=C(Nc1nc2ccccc2[nH]1)c1ccncc1`, for which the MNTC in series [1] turned out to be 1 mM.
With `O=C(Nc1nc2ccccc2[nH]1)c1cccc([N+](=O)[O-])c1`, the MNTC in series [1] turned out to be 1 mM. For the same compound, in series [3] (read-out: IC50), the IC50 amounted to 29 µM.
Turning to `O=C(Nc1nc2ccccc2[nH]1)c1ccccc1C(F)(F)F`, in series [2], the “Selectivity Index” value is listed as 11.3. The MNTC in series [1] was found to be 1 mM. Also, the IC50 in series [3] (read-out: IC50) turned out to be 88 µM.
`O=C(Nc1nc2ccccc2[nH]1)c1cc(C(F)(F)F)ccc1C(F)(F)F`: the “Selectivity Index” value in series [2] amounted to 1.74. The MNTC in series [1] worked out at 0.06 mM. The IC50 in series [3] (read-out: IC50) was determined as 34 µM.
For `CN(C)c1cccc(C(=O)Nc2nc3ccccc3[nH]2)c1`, the “Selectivity Index” value in series [2] was found to be 14.7. Moreover, in series [1], the MNTC is 0.3 mM. Moreover, the IC50 in series [3] (read-out: IC50) is 20 µM.
In the case of `O=C(Nc1nc2ccccc2[nH]1)C1CCC1`, the “Selectivity Index” value in series [2] amounted to 3.97. Besides, in series [1], the MNTC came to 0.06 mM. Moreover, the IC50 in series [3] (read-out: IC50) was 15 µM.
For `O=C(Nc1nc2ccccc2[nH]1)c1ccccc1Cl`, the “Selectivity Index” value in series [2] is on record as 2.67. Besides, the MNTC in series [1] was found to be 0.3 mM. The IC50 in series [3] (read-out: IC50) was determined as 110 µM.
Take `O=C(Nc1nc2ccccc2[nH]1)c1ccccc1F`: the “Selectivity Index” value in series [2] was 28. In series [1], the MNTC came to 1 mM. For the same compound, in series [3] (read-out: IC50), the IC50 came out at 36 µM.
With `O=C(Nc1nc2ccccc2[nH]1)c1ccc([N+](=O)[O-])cc1`, the “Selectivity Index” value in series [2] turned out to be 9.2. Moreover, the MNTC in series [1] stood at 0.3 mM. In series [3] (read-out: IC50), the IC50 amounted to 33 µM.
Turning to `O=C(Nc1nc2ccccc2[nH]1)c1cc(Cl)ccc1Cl`, the “Selectivity Index” value in series [2] is recorded as 8.33. In series [1], the MNTC is 0.1 mM. In addition, the IC50 in series [3] (read-out: IC50) came out at 12 µM.
Take `O=C(Nc1nc2ccccc2[nH]1)c1cccc(C(F)(F)F)c1`: the “Selectivity Index” value in series [2] stood at 17.2. Besides, the MNTC in series [1] came out at 0.2 mM. In series [3] (read-out: IC50), the IC50 was 12 µM.
Consider `CN(C(=O)c1cccc(Cl)c1)c1nc2ccccc2[nH]1`, for which, in series [2], the “Selectivity Index” value is given as 4.85. In series [1], the MNTC came to 1 mM. Moreover, the IC50 in series [3] (read-out: IC50) is 210 µM.
On to `O=C(Nc1nc2ccccc2[nH]1)c1ccccn1`, for which the MNCC result in series [1] (bv-2) is “ND(Insoluble)”. The half-inhibitory concentration (IC50) entry in series [3] (bv-2) is reported as “ND(Insoluble)”.
For the compound `COc1cccc(C(=O)Nc2nc3ccccc3[nH]2)c1`, the “Selectivity Index” value in series [2] is on record as 8.06. In series [1], the MNTC was 1 mM. For the same compound, the IC50 in series [3] (read-out: IC50) came to 120 µM.
For `O=C(Sc1nc2ccccc2[nH]1)c1cccc(Cl)c1` the same measures were 6.36, 1 mM and 160 µM.
For the compound `O=C(Nc1nc2ccccc2[nH]1)c1ccc(F)cc1`, in series [2], the “Selectivity Index” value is 67.1. Moreover, the MNTC in series [1] was 1 mM. The IC50 in series [3] (read-out: IC50) was 15 µM.
On to `O=C(Nc1nc2ccccc2[nH]1)c1ccccc1`, for which the “Selectivity Index” value in series [2] was found to be 6.17. Further, the MNTC in series [1] is 1 mM. The IC50 in series [3] (read-out: IC50) is 160 µM.
Consider `O=C(Nc1nc2ccccc2[nH]1)c1ccc(Cl)cc1`, for which, in series [2], the “Selectivity Index” value is 40.4. The MNTC in series [1] stood at 1 mM. For the same compound, the IC50 in series [3] (read-out: IC50) came to 25 µM.
On to `COc1cc(C(=O)Nc2nc3ccccc3[nH]2)ccc1S(N)(=O)=O`, for which, in series [2], the “Selectivity Index” value is listed as 6.59. Also, in series [1], the MNTC is 1 mM. Besides, in series [3] (read-out: IC50), the IC50 amounted to 150 µM.
As for `O=C(Nc1nc2ccccc2[nH]1)C1CCCCC1`, the “Selectivity Index” value in series [2] was 24.1. For the same compound, the MNTC in series [1] was found to be 1 mM. Moreover, the concentration for half-maximal inhibition (IC50) in series [3] (read-out: IC50) turned out to be 42 µM.
For `O=C(Nc1nc2ccccc2[nH]1)c1ccc(C(F)(F)F)cc1`, in series [2], the “Selectivity Index” value is 16.9. In series [1], the MNTC turned out to be 1 mM. The 50% inhibitory concentration (IC50) in series [3] (read-out: IC50) came out at 59 µM.
